# Experiments:
# Assay type in all cases: functional
# [1] = test system: HL-60(TB); assay: Growth inhibition of human HL-60(TB) cells after 48 hrs by sulforhodamine B assay; settings: HL-60, 48 h
# Procedure, shortened: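 NCI 60-cell-line panel run over a five-log dose range. GI50 is reported as the log of the molar concentration giving 50% net cell-growth inhibition, from dose-response against untreated controls. Where that effect was not reached within the concentration interval, the highest tested concentration was used in the calculation.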
# [2] = test system: K562; assay: Growth inhibition of human K562 cells after 48 hrs by sulforhodamine B assay; settings: K562, 48 h
# Procedure, shortened: (§1)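 NCI 60-cell-line main test over a five-log dose range. GI50 is the molar concentration giving half-growth inhibition, reported as log molar. Subpanel values are median GI50 across that subpanel's lines. Where 50% inhibition was not reached within the tested interval, the highest tested concentration was used.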
# [3] = test system: SR; assay: Growth inhibition of human SR cells after 48 hrs by sulforhodamine B assay
# Procedure, shortened: (§2)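 NCI 60-cell-line main screen across nine tumor types, with five log dose range per compound. GI50 is the molar concentration giving half growth inhibition, reported as the log of the molar concentration that inhibits 50% net cell growth.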
# [4] = test system: HOP-92; assay: Growth inhibition of human HOP92 cells after 48 hrs by sulforhodamine B assay; settings: HOP-92, 48 h; procedure, shortened: as §1
# [5] = test system: NCI-H226; assay: Growth inhibition of human NCI-H226 cells after 48 hrs by sulforhodamine B assay; settings: NCI-H226, 48 h; procedure, shortened: as §1
# [6] = test system: NCI-H460; assay: Growth inhibition of human NCI-H460 cells after 48 hrs by sulforhodamine B assay; settings: NCI-H460, 48 h; procedure, shortened: as §1
# [7] = test system: HCC 2998; assay: Growth inhibition of human HCC2998 cells after 48 hrs by sulforhodamine B assay; settings: HCC 2998, 48 h; procedure, shortened: as §1
# [8] = test system: HCT-116; assay: Growth inhibition of human HCT116 cells after 48 hrs by sulforhodamine B assay; settings: HCT-116, 48 h; procedure, shortened: as §1
# [9] = test system: HT-29; assay: Growth inhibition of human HT-29 cells after 48 hrs by sulforhodamine B assay; settings: HT-29, 48 h; procedure, shortened: as §1
# [10] = test system: KM12; assay: Growth inhibition of human KM12 cells after 48 hrs by sulforhodamine B assay; settings: KM12, 48 h; procedure, shortened: as §1
# [11] = test system: SF-295; assay: Growth inhibition of human SF295 cells after 48 hrs by sulforhodamine B assay; settings: SF-295, 48 h; procedure, shortened: as §1
# [12] = test system: SF-539; assay: Growth inhibition of human SF539 cells after 48 hrs by sulforhodamine B assay; settings: SF-539, 48 h; procedure, shortened: as §1
# [13] = test system: SNB-19; assay: Growth inhibition of human SNB19 cells after 48 hrs by sulforhodamine B assay; settings: SNB-19, 48 h; procedure, shortened: as §2
# [14] = test system: SNB-75; assay: Growth inhibition of human SNB75 cells after 48 hrs by sulforhodamine B assay; settings: SNB-75, 48 h; procedure, shortened: as §2
# [15] = test system: Malme-3M; assay: Growth inhibition of human MALME-3M cells after 48 hrs by sulforhodamine B assay; procedure, shortened: as §1
# [16] = test system: SK-MEL-2; assay: Growth inhibition of human SK-MEL-2 cells after 48 hrs by sulforhodamine B assay; settings: SK-MEL-2, 48 h; procedure, shortened: as §1
# [17] = test system: SK-MEL-28; assay: Growth inhibition of human SK-MEL-28 cells after 48 hrs by sulforhodamine B assay; settings: SK-MEL-28, 48 h; procedure, shortened: as §1
# [18] = test system: SK-MEL-5; assay: Growth inhibition of human SK-MEL-5 cells after 48 hrs by sulforhodamine B assay; settings: SK-MEL-5, 48 h; procedure, shortened: as §1
# [19] = test system: UACC-257; assay: Growth inhibition of human UACC257 cells after 48 hrs by sulforhodamine B assay; settings: UACC-257, 48 h; procedure, shortened: as §2
# [20] = test system: UACC-62; assay: Growth inhibition of human UACC62 cells after 48 hrs by sulforhodamine B assay; settings: UACC-62, 48 h; procedure, shortened: as §2
# [21] = test system: IGROV-1; assay: Growth inhibition of human IGROV1 cells after 48 hrs by sulforhodamine B assay; settings: IGROV-1, 48 h; procedure, shortened: as §1
# [22] = test system: OVCAR-4; assay: Growth inhibition of human OVCAR4 cells after 48 hrs by sulforhodamine B assay; settings: OVCAR-4, 48 h; procedure, shortened: as §1
# [23] = test system: OVCAR-5; assay: Growth inhibition of human OVCAR5 cells after 48 hrs by sulforhodamine B assay; settings: OVCAR-5, 48 h; procedure, shortened: as §1
# [24] = test system: SK-OV-3; assay: Growth inhibition of human SKOV3 cells after 48 hrs by sulforhodamine B assay; settings: SK-OV-3, 48 h; procedure, shortened: as §1
# [25] = test system: A498; assay: Growth inhibition of human A498 cells after 48 hrs by sulforhodamine B assay; settings: A498, 48 h; procedure, shortened: as §1
# [26] = test system: ACHN; assay: Growth inhibition of human ACHN cells after 48 hrs by sulforhodamine B assay; procedure, shortened: as §1
# [27] = test system: CAKI-1; assay: Growth inhibition of human Caki1 cells after 48 hrs by sulforhodamine B assay; settings: CAKI-1, 48 h; procedure, shortened: as §1
# [28] = test system: TK-10; assay: Growth inhibition of human TK10 cells after 48 hrs by sulforhodamine B assay; settings: TK-10, 48 h; procedure, shortened: as §2
# [29] = test system: PC-3; assay: Growth inhibition of human PC3 cells after 48 hrs by sulforhodamine B assay; settings: PC-3, 48 h; procedure, shortened: as §1
# [30] = test system: DU-145; assay: Growth inhibition of human DU145 cells after 48 hrs by sulforhodamine B assay; settings: DU-145, 48 h; procedure, shortened: as §1
# [31] = test system: MCF7; assay: Growth inhibition of human MCF7 cells after 48 hrs by sulforhodamine B assay; settings: MCF7, 48 h; procedure, shortened: as §1
# [32] = test system: MDA-MB-231; assay: Growth inhibition of human MDA-MB-231 cells after 48 hrs by sulforhodamine B assay; settings: MDA-MB-231, 48 h; procedure, shortened: as §1
# [33] = test system: MDA-MB-435; assay: Growth inhibition of human MDA-MB-435 cells after 48 hrs by sulforhodamine B assay; settings: MDA-MB-435, 48 h; procedure, shortened: as §1
# [34] = test system: BT-549; assay: Growth inhibition of human BT549 cells after 48 hrs by sulforhodamine B assay; settings: BT-549, 48 h; procedure, shortened: as §1
# [35] = test system: NCI-H460; assay: Growth inhibition of human NCI-H460 cells assessed as cell growth at 100 uM after 48 hrs by sulforhodamine B assay relative to control; settings: NCI-H460, 48 h, read-out: Activity
# Procedure, shortened: (§3)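 One-dose pre-test on MCF7, NCI-H460 and SF-268. Cells were inoculated and pre-incubated on a microtiter plate, then given a single 10^-4 M dose and incubated 48 h. Growth was read spectrophotometrically and expressed as percent of untreated control cells; negative values indicate cell kill.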
# [36] = test system: MCF7; assay: Growth inhibition of human MCF7 cells assessed as cell growth at 100 uM after 48 hrs by sulforhodamine B assay relative to control; settings: MCF7, 48 h, read-out: Activity; procedure, shortened: as §3
# [37] = Growth inhibition of human leukemia cell after 48 hrs by sulforhodamine B assay
# Procedure, shortened: (§4)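 Subpanel median growth inhibitory concentration: the average sensitivity of each tumor-type subpanel of the NCI 60-cell-line panel, derived from per-cell-line GI50 values. GI50 values came from a five log dose range and are expressed as log molar concentration for 50% net growth inhibition.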
# [38] = Growth inhibition of human non-small lung cancer cell after 48 hrs by sulforhodamine B assay; settings: Cancer cell lines; procedure, shortened: as §4
# [39] = Growth inhibition of human colon cancer cell after 48 hrs by sulforhodamine B assay; settings: Cancer cell lines; procedure, shortened: as §4
# [40] = Growth inhibition of human CNS cancer cell after 48 hrs by sulforhodamine B assay; settings: Cancer cell lines; procedure, shortened: as §1
# [41] = Growth inhibition of human melanoma cell after 48 hrs by sulforhodamine B assay; procedure, shortened: as §4
# [42] = Growth inhibition of human ovarian cancer cell after 48 hrs by sulforhodamine B assay; settings: Cancer cell lines; procedure, shortened: as §4
# [43] = Growth inhibition of human breast cancer cell after 48 hrs by sulforhodamine B assay; settings: Cancer cell lines; procedure, shortened: as §4
smiles,measurement,setting,value
CC(NC(=O)Nc1cc(Cl)ccc1Cl)(C(F)(F)F)C(F)(F)F,GI50,[1],17.4 µM
same,GI50,[2],5.89 µM
same,GI50,[3],7.41 µM
same,GI50,[4],6.92 µM
same,GI50,[5],19.5 µM
same,GI50,[6],5.75 µM
same,GI50,[7],3.8 µM
same,GI50,[8],4.9 µM
same,GI50,[9],3.72 µM
same,GI50,[10],4.37 µM
same,GI50,[11],3.47 µM
same,GI50,[12],30.2 µM
same,GI50,[13],> 100 µM
same,GI50,[14],4.07 µM
same,GI50,[15],17.8 µM
same,GI50,[16],12.3 µM
same,GI50,[17],> 100 µM
same,GI50,[18],25.1 µM
same,GI50,[19],75.9 µM
same,GI50,[20],> 100 µM
same,GI50,[21],17.8 µM
same,GI50,[22],10.7 µM
same,GI50,[23],> 100 µM
same,GI50,[24],> 100 µM
same,GI50,[25],> 100 µM
same,GI50,[26],5.13 µM
same,GI50,[27],19.1 µM
same,GI50,[28],19.5 µM
same,GI50,[29],3.47 µM
same,GI50,[30],9.55 µM
same,GI50,[31],11.7 µM
same,GI50,[32],30.2 µM
same,GI50,[33],> 100 µM
same,GI50,[34],> 100 µM
same,growth at 100 µM,[35],17%
same,growth at 100 µM,[36],34%
same,GI50,[37],9.12 µM
same,GI50,[38],9.77 µM
same,GI50,[39],7.08 µM
same,GI50,[40],20 µM
same,GI50,[41],36.3 µM
same,GI50,[42],24 µM
same,GI50,[43],61.7 µM
CCC(NC(=O)Nc1cc(Cl)ccc1Cl)(C(F)(F)F)C(F)(F)F,GI50,[1],4.17 µM
same,GI50,[2],3.55 µM
same,GI50,[3],3.39 µM
same,GI50,[4],4.68 µM
same,GI50,[5],6.17 µM
same,GI50,[6],2.19 µM
same,GI50,[7],1.15 µM
same,GI50,[8],3.24 µM
same,GI50,[9],3.31 µM
same,GI50,[10],4.07 µM
same,GI50,[11],3.47 µM
same,GI50,[12],9.55 µM
same,GI50,[13],4.68 µM
same,GI50,[14],3.63 µM
same,GI50,[15],8.13 µM
same,GI50,[16],2.19 µM
same,GI50,[17],12 µM
same,GI50,[18],6.61 µM
same,GI50,[19],4.79 µM
same,GI50,[20],4.17 µM
same,GI50,[21],5.62 µM
same,GI50,[22],5.62 µM
same,GI50,[23],4.79 µM
same,GI50,[24],10.7 µM
same,GI50,[25],4.17 µM
same,GI50,[26],3.89 µM
same,GI50,[27],4.57 µM
same,GI50,[28],2.24 µM
same,GI50,[29],2.19 µM
same,GI50,[30],4.68 µM
same,GI50,[31],7.24 µM
same,GI50,[32],3.31 µM
same,GI50,[33],5.13 µM
same,GI50,[34],10.5 µM
same,growth at 100 µM,[35],-100%
same,growth at 100 µM,[36],-89%
same,GI50,[37],3.8 µM
same,GI50,[38],3.72 µM
same,GI50,[39],4.68 µM
same,GI50,[40],4.47 µM
same,GI50,[41],5.25 µM
same,GI50,[42],5.5 µM
same,GI50,[43],5.5 µM

# Reference: ChEMBL document CHEMBL1287654, “Anticancer activity of N-bis(trifluoromethyl)alkyl-N'-(polychlorophenyl) and N'-(1,2,4-triazolyl) ureas” (2010)
